Source: PubChem BioAssay (Johns Hopkins Ion Channel Center)
MrgX1 antagonist: antagonists of human MrgX1 receptor. hit rate 1.3% among 310,000. AID 588676. B-score at 10 µM. MRGX1-HEK293 calcium flux, Fluo-4, BAM8-22 antagonism; active compounds read low. Q96LB2;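 active means calcium-response B-score plate-corrected more than 3 library SD below zero, starting fluorescence within 5 deviations, no agonist response on first addition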;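 further: peak minus trough fluorescence over baseline after final BAM8-22 challenge near maximal dose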
Target sequence (Q96LB2 whole entry, looked up): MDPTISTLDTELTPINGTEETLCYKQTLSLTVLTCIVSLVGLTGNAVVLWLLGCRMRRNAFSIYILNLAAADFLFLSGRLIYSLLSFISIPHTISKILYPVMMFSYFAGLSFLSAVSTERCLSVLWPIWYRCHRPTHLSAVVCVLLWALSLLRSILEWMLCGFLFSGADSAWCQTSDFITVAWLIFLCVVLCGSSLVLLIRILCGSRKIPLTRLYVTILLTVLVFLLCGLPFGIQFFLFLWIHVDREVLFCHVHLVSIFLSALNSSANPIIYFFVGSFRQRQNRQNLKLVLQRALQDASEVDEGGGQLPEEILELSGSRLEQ
MrgX1 PAM: allosterically activates human MrgX1 receptor signaling; Q96LB2; MrgX1-HEK293, Fluo-4 calcium flux, FDSS; active compounds read high; B-score at 10 µM; hit rate 0.63% among 310,000;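 active means plate-corrected calcium response at least 3 library SD above typical, normal starting fluorescence, not activating the receptor alone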;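 further: compound read alongside a low EC10 to EC30 dose of BAM8-22 agonist; peak minus trough fluorescence over baseline measured at the second addition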
RGS4 inh: inhibitors of human RGS4; P49798; AID 463165; HEK293 M3R/RGS4 inducible, Fluo-4 calcium flux; active compounds read high; triggered by carbachol at its EC20; hit rate 0.45% among 310,000; B-score at 10 µM;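 active means B-score, a plate-corrected calcium signal, over three deviations above library mean, with baseline fluorescence within five deviations of library mean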;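 further: RGS4 expression induced by doxycycline in cells with stable M3 receptor; B-score is computed from the integrated fluorescence ratio over baseline after carbachol; higher B-score means a larger calcium signal and so more RGS4 inhibition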
Target sequence (P49798 whole entry, looked up): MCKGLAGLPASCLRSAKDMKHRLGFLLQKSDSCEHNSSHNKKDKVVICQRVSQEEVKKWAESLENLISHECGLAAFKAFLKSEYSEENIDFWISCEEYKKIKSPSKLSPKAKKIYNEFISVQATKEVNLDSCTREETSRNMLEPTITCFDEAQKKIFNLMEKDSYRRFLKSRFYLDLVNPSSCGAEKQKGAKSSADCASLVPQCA
RGS4 act: RGS4 potentiation or activation; B-score at 10 µM; hit rate 0.92% among 310,000; HEK293 M3R/inducible RGS4, carbachol calcium flux Fluo4; active compounds read low; AID 463111;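 active means B-score of the integrated calcium signal more than 4 SD below the library mean, with starting fluorescence not abnormally high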;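 further: negative B-score means reduced calcium response which marks RGS4 activation or potentiation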
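System: HEK293 FlpIn-TREx cells, stable M3R, doxycycline-inducible RGS4. Timing: overnight RGS4 induction, 30 min dye load 37 °C, 20 min compound RT. Also added: carbachol, ECmax concentration. Measured by: Fluo4 fluorescence kinetic imaging of calcium. Evaluation: integrated calcium ratio converted to B score.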
MrgX1 ag: human MrgX1 receptor agonism, primary screen | Q96LB2 | MrgX1-HEK293 cells, Fluo-4 calcium fluorescence, agonist mode; active compounds read high | B-score at 10 µM | hit rate 0.44% among 310,000;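 active means calcium response B-score plate-corrected fluorescence ratio at least 3 library SD, with starting fluorescence B-score inside 5 SD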
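Material: MrgX1-expressing HEK293 cells / Dosing: compound as first of three additions / Incubation: overnight seeding, then 1 h dark dye loading / Signal: Fluo-4 NW calcium fluorescence / Evaluation: B-scored fluorescence response ratio / Benchmarks: positive and negative control wells on each plate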
MrgX1 ant reconf: reconfirmed antagonist of human MrgX1 receptor signaling. shares compounds with MrgX1 antagonist. MrgX1-HEK293, BAM8-22 calcium flux, Fluo-4; active compounds read low. remaining BAM8-22 calcium response % of control (active compounds read low), % at 10 µM. hit rate 19% among 2,300;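 active means remaining agonist calcium response no higher than 100% minus 3 SD of agonist-only control wells, with starting fluorescence near control levels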;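 further: agonist BAM8-22 given at a near maximal EC90 to ECmax level; peak minus minimum fluorescence divided by baseline after agonist addition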
HEK293 Ca flux: counter-screen for MrgX1 antagonists: effect in parental HEK293 cells; shares compounds with MrgX1 antagonist; Fluo-4 calcium fluorescence, FDSS; fluorescence ratio F(max-min)/F0 at 10 µM; hit rate 2% among 4,000; AID 624111;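 active means duplicate-averaged calcium fluorescence ratio at least three times the standard deviation of buffer wells, a nonspecific response in parental cells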
HEK293 Ca counter: activity in parental HEK293 cells without MrgX1; AID 624114; parental HEK293 calcium flux, Fluo-4 fluorescence ratio; active compounds read high; fluorescence ratio F(max-min)/F0 at 10 µM; shares compounds with MrgX1 antagonist; hit rate 0.4% among 4,000;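 active means calcium fluorescence ratio, averaged over duplicates, at least 3 SD of the buffer-well ratio, meaning a nonspecific response in receptor-free cells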;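 further: untransfected parental HEK293 lacking MrgX1 used as counterscreen for MrgX1 allosteric activators; fluorescence change taken during the second addition on a kinetic imager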
HEK293 Ca cntr2: counter-screen for MrgX1 activators: effect in parental HEK293 cells; shares compounds with MrgX1 antagonist; Fluo-4 calcium fluorescence (FDSS); active compounds read high; fluorescence ratio F(max-min)/F0 at 10 µM; hit rate 8.7% among 4,000; AID 624115;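 active means calcium fluorescence ratio at least three times the spread of buffer wells, meaning a non-specific response in parental cells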
Numbers without * were called inactive; i = inactive; x = no result given. A selection: hits, their analogues and other compounds. The true share with any hit is near 3.5%.

SMILES	MrgX1 antagonist	MrgX1 PAM	RGS4 inh	RGS4 act	MrgX1 ag	MrgX1 ant reconf	HEK293 Ca flux	HEK293 Ca counter	HEK293 Ca cntr2
CC1CN(C(=O)Nc2ccc(Br)cc2Cl)CC(C)O1 (stereo not drawn)	-6.4*	i	i	i	i	i	i	i	i
COC(=O)c1[nH]c2ccc(C)cc2c1NS(=O)(=O)c1ccc(F)c(C)c1	-6.8*	i	i	i	i	i	i	i	i
Cc1ccc(-n2nc3c(=O)n(C(C)C(=O)NCc4ccc(Cl)cc4)nc(C)c3c2C)cc1 (stereo not drawn)	i	i	i	i	i	x	x	x	x
CN(CC(=O)Nc1c(Cl)cccc1Cl)C(=O)C1CSC2(C)CCC(=O)N12 (stereo not drawn)	-6.8*	i	i	i	i	i	i	i	i
Cc1ccccc1C(=O)Nc1nnc(SCC(=O)NCc2ccco2)s1	i	i	i	i	i	x	x	x	x
COc1cccc(CN2CCNC(=O)C2CC(=O)NCCCN2CCCC2=O)c1 (stereo not drawn)	i	i	i	i	i	x	x	x	x
CS(=O)(=O)n1nc(OC(=O)c2cc(Br)ccc2Cl)cc1N	i	i	i	i	i	x	x	x	x
Cn1c(CNc2ccccc2)nc2ccccc21	-6.9*	i	i	i	i	85%*	i	i	i
Cc1cc(NC(=O)C(C)SCC(=O)Nc2ccccc2N2CCCC2)no1 (stereo not drawn)	-11*	i	i	i	i	76%*	i	i	i
C(=C\c1ccccc1)/CN1CCN(c2ncnc3c2oc2ccccc23)CC1	-7.3*	i	i	i	i	47%*	i	i	i
COc1cccc(-c2nn(-c3ccccc3)cc2C(=O)Nc2nccs2)c1	i	i	i	i	i	x	x	x	x
O=C(CCCN1C(=O)c2ccccc2C1=O)Nc1nnc(C2CC2)s1	i	i	i	i	i	x	x	x	x
Clc1cc(CSc2ccccc2)nc(-c2ccccc2)n1	i	i	i	i	i	x	x	x	x
CCN(c1cccc(C)c1)S(=O)(=O)c1cc2c3c(c1)CCC(=O)N3CCC2	i	i	i	i	i	x	x	x	x
CCOc1ccc(C2C(C#N)=C(N)SC(N)=C2C#N)cc1OCC	i	i	i	i	i	x	x	x	x
CCOc1ccc(NC(=O)CN2CCN(S(=O)(=O)c3ccc(Cl)cc3)CC2)cc1	-4.5*	i	i	i	i	i	i	i	i
CCOC(=O)C1=C(O)CSC1=Nc1ccc(C)cc1	-5.7*	i	i	i	i	i	i	i	i
O=C(O)CSC1CC(=O)N(c2ccc(Br)cc2)C1=O (stereo not drawn)	i	i	i	i	i	x	x	x	x
C=CCc1cccc(CNc2cnc3ccccc3c2)c1O	-6.6*	i	i	i	i	82%*	i	i	i
O=C(NCCCN1CCOCC1)/C(=C/c1cccs1)NC(=O)c1ccccc1	i	i	i	i	i	x	x	x	x
CC(=O)N1CC(C)Oc2ccc(S(=O)(=O)NC(CC(=O)O)c3cc(C)ccc3C)cc21 (stereo not drawn)	i	i	i	i	i	x	x	x	x
Cc1ccc(S(=O)(=O)N(C)C)cc1NC(=S)NC(=O)C12CC3CC(CC(C3)C1)C2	-6.6*	i	i	i	i	i	i	i	i
